From ChEMBL document CHEMBL1641448, “2-Hydroxycurcuminoid induces apoptosis of human tumor cells through the reactive oxygen species-mitochondria pathway” (2011) come the findings set out here.

Assay [1] concerns SW-620. Put plainly: Induction of ROS generation in human SW620 cells at 20 uM after 2 hrs relative to control. It counts as functional. The method, boiled down: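 SW620 cells were treated for 2 h. Intracellular ROS was read fluorimetrically with the DCF-DA probe (excitation 485 nm, emission 535 nm) and compared with DMSO-treated cells.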
Assay [2] relates to SW-620. Put plainly: Cytotoxicity against human SW620 cells after 48 hrs […]. It counts as functional. As to conditions: SW-620, 48 h. The method, boiled down: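 SW620 human colorectal tumor cells were exposed to a range of concentrations for 48 h. Cells were counted and GI50 was derived from growth inhibition.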
Another assay concerns MDA-MB-231. Briefly: Induction of ROS generation in human MDA-MB-231 cells at 20 uM by fluorescence microscopy in presence of N-acetyl-cysteine. It counts as functional, cell-based.
Assay [3] deals with SW-620. Briefly: Induction of apoptosis in human SW620 cells assessed as caspase 3 activation at 10 uM by fluorescence microscopy. It counts as functional, cell-based.
In assay [4] the test system is SW-620. Briefly: Induction of cell cycle arrest in human SW620 cells assessed as accumulation at G2/M phase at 10 uM after 15 hrs by propidium iodide cytofluorimetric analysis. It counts as functional, cell-based.
The test system of the next assay is HCT-116. Put plainly: Cytotoxicity against human HCT116 cells after 48 hrs by WST1 assay. Format: functional, cell-based.
A further assay has as its system MCF-10A. Briefly: Induction of cell cycle arrest in human MCF10A cells assessed as accumulation at G0/G1 phase at 10 uM after 15 hrs by propidium iodide cytofluorimetric analysis. Format: functional, cell-based.
Assay [5] relates to SW-620. Briefly: Induction of apoptosis in human SW620 cells assessed as caspase 3 activation at 10 uM by fluorescence microscopy in presence of N-acetyl-cysteine. It counts as functional, cell-based.
The test system of assay [6] is SW-620. Briefly: Induction of apoptosis in human SW620 cells assessed as release of mitochondrial cytochrome c release to cytosol upto 48 hrs. Format: functional, cell-based. The method, boiled down: (§1)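 SW620 cells were treated for the indicated time intervals. Cytosolic and membrane fractions were separated by subcellular fractionation, and Bax and cytochrome c levels in each fraction were read by Western blot.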

For assay [7], the system named is MDA-MB-231 (Homo sapiens). Briefly: Induction of apoptosis in human MDA-MB-231 cells assessed as change in cell morphology at 10 uM by fluorescence microscopy.
Assay [8] has as its system SW-620. Briefly: Induction of apoptosis in human SW620 cells assessed as late apoptotic cells at 10 uM by annexin-V/propidium iodide staining. It counts as functional. The method, boiled down: (§2)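 SW620 cells were treated for 48 h with or without 1 mM NAC. Cells were stained with annexin V and propidium iodide, and the apoptotic distribution was determined by flow cytometry.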

Assay [9] has as its system SW-620. Put plainly: Induction of apoptosis in human SW620 cells assessed as decrease in mitochondrial membrane potential after 6 to 12 hrs. It counts as functional, cell-based. The essentials:
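Mitochondrial membrane potential in SW620 cells was followed as the red:green ratio (A590:A520) over 6–12 h of treatment.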

The subject of assay [10] is SW-620. Briefly: Induction of apoptosis in human SW620 cells assessed as late apoptotic cells at 10 uM by annexin-V/propidium iodide staining in presence of N-acetyl-cysteine. It counts as functional. The essentials: as §2
Assay [11] deals with SW-620. Put plainly: Induction of apoptosis in human SW620 cells assessed as late apoptotic cells at 20 uM by annexin-V/propidium iodide staining. Format: functional. The method, boiled down:
as §2

Assay [12] has as its system SW-620. Briefly: Induction of apoptosis in human SW620 cells assessed as increase in translocation of Bax to cytosol upto 48 hrs. Format: functional, cell-based. Conditions: in the assay text read “to membrane fraction” for “to cytosol”. The method, boiled down: as §1
The test system of assay [13] is MDA-MB-231 (Homo sapiens). Put plainly: Induction of apoptosis in human MDA-MB-231 cells assessed as change in cell morphology at 10 uM by fluorescence microscopy in presence of N-acetyl-cysteine.
Assay [14] concerns SW-620. Put plainly: Induction of apoptosis in human SW620 cells assessed as PARP degradation at 10 uM by fluorescence microscopy. Format: functional, cell-based.
For assay [15], the system named is SW-620. Put plainly: Induction of apoptosis in human SW620 cells assessed as PARP degradation at 10 uM by fluorescence microscopy in presence of N-acetyl-cysteine. It counts as functional, cell-based.
For another assay, the system named is DLD-1. Briefly: Cytotoxicity against human DLD1 cells after 48 hrs by WST1 assay. Format: functional, cell-based. (Tetrazolium dyes change colour on reduction, which living cells bring about.)

Calls of active or inactive are those of the source. The calls are words filed in the database; no cut-off is given here.

In the case of `CC(=O)/C=C/c1ccccc1O`, in the assay on SW-620 [1], the “fold change (FC)” value is listed as 1.5.
As usually defined, the GI50 is the concentration at which growth is held to half of that of the control. In the case of `O=C(/C=C(O)/C=C/c1ccccc1O)/C=C/c1ccccc1O`, in the assay with SW-620 [1], the “fold change (FC)” value turned out to be 1.5. Further, it took 35 µM to inhibit growth in the assay on SW-620 [2] by half (GI50).
With `CC(=O)/C=C(O)/C=C/c1ccccc1O`, the “fold change (FC)” value in the assay with SW-620 [1] was found to be 1.5.
For the compound `COc1cc(/C=C/C(=O)C(C)(C)C(=O)/C=C/c2ccc(O)c(OC)c2)ccc1O`, in the assay with SW-620 [2], the GI50 came to 7 µM.
`O=C/C=C/c1ccccc1O` [2-HYDROXYCINNAMALDEHYDE]: the outcome in the assay with MDA-MB-231 was inactive. In addition, the “fold change (FC)” value in the assay with SW-620 [1] worked out at 1.5. Further, growth in the assay on SW-620 [2] was halved (GI50) at 15 µM.
`CC(C)C(=O)/C=C/c1ccccc1O`: the “fold change (FC)” value with SW-620 [1] came to 1.5.
Compound `COc1cc(/C=C/C(=O)CC(=O)/C=C/c2ccc(O)c(OC)c2)ccc1O` [CURCUMIN] displayed a GI50 in the assay with SW-620 [2] of 32 µM.
Regarding `CC(C)(C(=O)/C=C/c1ccccc1O)C(=O)/C=C/c1ccccc1O`, the outcome (in the assay on SW-620 [3]; in the assay with SW-620 [4]; in the assay on HCT-116; with MCF-10A; in the assay with SW-620 [6]; in assay [7]) was Active. Moreover, the result in the assay on SW-620 [9], with SW-620 [12], in the assay with SW-620 [14] and in the assay on DLD-1 was Active. For the same compound, the result (with SW-620 [5]; in [13]; in the assay with SW-620 [15]) was inactive. For the same compound, the “fold change (FC)” value with SW-620 [1] is reported as 1.5. In addition, the GI50 with SW-620 [2] came to 7 µM. For the same compound, the Activity is recorded as 73.53% with SW-620 [8], 24.25% with SW-620 [10] and 78.77% in the assay on SW-620 [11].
As for `CC(=O)C(C)(C)C(=O)/C=C/c1ccccc1O`, the “fold change (FC)” value in the assay on SW-620 [1] turned out to be 1.5. The compound further gave a GI50 in the assay on SW-620 [2] of 40 µM.
